According to ChEMBL document CHEMBL3102691, “4-Quinolone alkaloids from Melochia odorata” (J Nat Prod, 2014):

What was measured:
[1] = tested on: Human immunodeficiency virus 1; test: Antiviral activity against HIV1 infected in human CEM-TART cells assessed as inhibition of viral p24 antigen production at 1.7 uM after 48 hrs by FACS analysis; assay type: functional; conditions: Human immunodeficiency virus 1, CEM-TART
Procedure, shortened: (§1)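 HIV-infected CEM-TART cells, 48 h. Cells washed in PBS and blocked with murine myeloma IgG (1:100, 30 min, 4 °C). Then fixed in PBS/1% paraformaldehyde/0.05% Triton X100 and stained with AG3.0 mouse anti-P24 (1:50). FITC goat anti-mouse secondary, 30 min at 4 °C each step. Intracellular P24 read by flow cytometry. AZT 5 or 0.5 μg/mL controls.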

[2] = Cytotoxicity against human CEM-TART cells assessed as cell viability after 72 hrs by MTT assay; assay type: cell-based; conditions: read-out: LC50
Procedure, shortened: (§2)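 20,000 CEM-TART cells with compound (DMSO, 0.5% final) in RPMI/20% FBS with antibiotic; 72 h at 37 °C, 5% CO2; MTT (5 mg/mL in PBS) added, formazan dissolved in DMSO/0.1% SDS and read on plate reader; triplicate or quadruplicate. Highest concentration tested 100 μM.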

[3] = Therapeutic index, ratio of LC50 for human CEM-TART cells to EC50 for HIV-1 infected in human CEM-TART cells; assay type: cell-based; conditions: read-out: TI
[4] = tested on: Human immunodeficiency virus 1; test: Antiviral activity against HIV-1 infected in human CEM-TART cells assessed as protection against virus-induced cytopathicity after 96 hrs by MTT assay; assay type: functional, organism-based
Procedure, shortened: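 1A2 subclone of CEM-TART (more lysis-sensitive) in RPMI 1640/20% FBS; compound in DMSO (1% vol) added 2 h after HIV infection; 96 h at 37 °C, 5% CO2; viability by MTT (3–4 h), formazan dissolved in DMSO/0.1% SDS, A570. Triplicates per plate; EC50 = concentration giving 50% of protection by 5 μM AZT, data from ≥3 experiments combined.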

[5] = tested on: Human immunodeficiency virus 1; test: Antiviral activity against HIV1 infected in human CEM-TART cells assessed as inhibition of viral p24 antigen production at 0.95 uM after 48 hrs by FACS analysis; assay type: functional; conditions: Human immunodeficiency virus 1, CEM-TART; procedure, shortened: as §1
[6] = Cytotoxicity against human CEM-TART cells assessed as cell viability at 100 uM after 72 hrs by MTT assay; assay type: cell-based; procedure, shortened: as §2
[7] = Human immunodeficiency virus 1, CEM-TART, 96 h, read-out: EC50

COc1ccccc1[C@@]1(O)c2ccc3[nH]c(C)c(OC)c(=O)c3c2[C@@H]2CC[C@H]1O2
inhibition at 1.7 µM [1]: > 50% | CC50 at 72 h [2]: 102 µM | selectivity ratio [3]: 2 | EC50 [4, 7]: 56.2 µM

COc1c(C)[nH]c2ccc3c(c2c1=O)[C@@H]1CCC[C@@]3(c2ccccc2)O1
CC50 at 72 h [2]: 11 µM | selectivity ratio [3]: 13 | inhibition at 0.95 µM [5]: > 50% | EC50 [4, 7]: 0.84 µM

Cc1[nH]c2ccc3c(c2c(=O)c1O[C@@H]1O[C@H](CO)[C@@H](O)[C@H](O)[C@H]1O)[C@@H]1CC[C@H](O)[C@@]3(c2ccccc2)O1
Activity [6]: Non-toxic | EC50 ([4]; cem-tart): Not Active

Cc1cn([C@H]2C[C@H](N=[N+]=[N-])[C@@H](CO)O2)c(=O)[nH]c1=O [ZIDOVUDINE]
CC50 at 72 h [2]: 89.5 µM | EC50 [4, 7]: 1.3 µM
